Measurements: ChEMBL document CHEMBL1142716, “2-Hydroxy-4,6-diamino-[1,3,5]triazines: a novel class of VEGF-R2 (KDR) tyrosine kinase inhibitors” (J Med Chem, 2005)

Columns and labels:
[1] = target: T1, Vascular endothelial growth factor receptor 2 (Homo sapiens, UniProt P35968); assay: In vitro inhibition of Vascular endothelial growth factor receptor 2 at 10 uM ATP
[2] = target: T1, Vascular endothelial growth factor receptor 2; assay: Inhibition of KDR-induced MAP kinase autophosphorylation assay in HUVEC cells; assay type: functional, cell-based
Outline: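 Low-passage HUVECs (passage 3-12) were grown to confluence, serum-starved, treated with compound or DMSO, then stimulated with VEGF. Cells were lysed, run on SDS-PAGE and immunoblotted quantitatively with a phospho-p42/44 MAP kinase (pERK1/2) antibody. Inhibition is expressed as a percent of VEGF-stimulated phosphorylation in DMSO controls. IC50 values are the mean of three independent experiments.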

Insulin receptor [3] = target: T2, Insulin receptor (Homo sapiens, UniProt P06213); assay: Inhibition of human Insulin receptor expressed in CHO cells; assay type: cell-based
Outline: (§1)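 Cell-based counterscreen for growth-factor-induced p42/44 MAP kinase phosphorylation through EGFR, insulin receptor or FGFR-1. Cells were grown, treated and fixed in 96-well plates, and phosphorylation was read by phospho-specific ELISA.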

[4] = target: Macrophage colony-stimulating factor 1 receptor (Homo sapiens, UniProt P07333); assay: Inhibition of c-fms tyrosine kinase
Sequence of Macrophage colony-stimulating factor 1 receptor (P07333 whole entry): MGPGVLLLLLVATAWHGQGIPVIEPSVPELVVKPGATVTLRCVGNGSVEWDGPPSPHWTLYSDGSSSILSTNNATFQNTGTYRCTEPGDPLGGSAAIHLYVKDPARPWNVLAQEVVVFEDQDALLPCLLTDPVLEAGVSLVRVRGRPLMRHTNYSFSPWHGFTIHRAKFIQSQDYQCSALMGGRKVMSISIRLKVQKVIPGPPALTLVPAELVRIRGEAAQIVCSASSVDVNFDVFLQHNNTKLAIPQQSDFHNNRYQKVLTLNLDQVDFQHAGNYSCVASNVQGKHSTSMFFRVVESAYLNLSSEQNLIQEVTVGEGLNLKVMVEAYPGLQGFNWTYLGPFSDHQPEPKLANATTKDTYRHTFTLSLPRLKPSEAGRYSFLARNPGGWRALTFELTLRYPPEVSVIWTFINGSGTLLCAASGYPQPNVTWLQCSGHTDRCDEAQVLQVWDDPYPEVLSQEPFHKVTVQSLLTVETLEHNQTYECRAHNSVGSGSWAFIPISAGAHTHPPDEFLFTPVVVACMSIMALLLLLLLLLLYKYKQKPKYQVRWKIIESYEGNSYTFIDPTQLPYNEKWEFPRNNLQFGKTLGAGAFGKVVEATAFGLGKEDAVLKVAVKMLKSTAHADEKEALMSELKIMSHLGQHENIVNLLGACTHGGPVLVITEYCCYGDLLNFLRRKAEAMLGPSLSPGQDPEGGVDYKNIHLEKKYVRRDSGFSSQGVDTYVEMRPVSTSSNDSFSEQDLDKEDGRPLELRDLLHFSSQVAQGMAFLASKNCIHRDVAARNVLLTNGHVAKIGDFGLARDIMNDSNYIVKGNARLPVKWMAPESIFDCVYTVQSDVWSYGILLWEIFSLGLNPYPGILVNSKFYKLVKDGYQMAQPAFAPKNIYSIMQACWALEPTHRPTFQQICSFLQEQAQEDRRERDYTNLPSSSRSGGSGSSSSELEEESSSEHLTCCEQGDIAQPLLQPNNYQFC

Insulin receptor [5] = target: T2, Insulin receptor; assay: Inhibition of beta IRK tyrosine kinase
Angiopoietin-1 receptor = Angiopoietin-1 receptor (Homo sapiens, UniProt Q02763); assay: Inhibition of tyrosine protein kinase receptor TIE-2
Sequence of Angiopoietin-1 receptor (Q02763 whole entry): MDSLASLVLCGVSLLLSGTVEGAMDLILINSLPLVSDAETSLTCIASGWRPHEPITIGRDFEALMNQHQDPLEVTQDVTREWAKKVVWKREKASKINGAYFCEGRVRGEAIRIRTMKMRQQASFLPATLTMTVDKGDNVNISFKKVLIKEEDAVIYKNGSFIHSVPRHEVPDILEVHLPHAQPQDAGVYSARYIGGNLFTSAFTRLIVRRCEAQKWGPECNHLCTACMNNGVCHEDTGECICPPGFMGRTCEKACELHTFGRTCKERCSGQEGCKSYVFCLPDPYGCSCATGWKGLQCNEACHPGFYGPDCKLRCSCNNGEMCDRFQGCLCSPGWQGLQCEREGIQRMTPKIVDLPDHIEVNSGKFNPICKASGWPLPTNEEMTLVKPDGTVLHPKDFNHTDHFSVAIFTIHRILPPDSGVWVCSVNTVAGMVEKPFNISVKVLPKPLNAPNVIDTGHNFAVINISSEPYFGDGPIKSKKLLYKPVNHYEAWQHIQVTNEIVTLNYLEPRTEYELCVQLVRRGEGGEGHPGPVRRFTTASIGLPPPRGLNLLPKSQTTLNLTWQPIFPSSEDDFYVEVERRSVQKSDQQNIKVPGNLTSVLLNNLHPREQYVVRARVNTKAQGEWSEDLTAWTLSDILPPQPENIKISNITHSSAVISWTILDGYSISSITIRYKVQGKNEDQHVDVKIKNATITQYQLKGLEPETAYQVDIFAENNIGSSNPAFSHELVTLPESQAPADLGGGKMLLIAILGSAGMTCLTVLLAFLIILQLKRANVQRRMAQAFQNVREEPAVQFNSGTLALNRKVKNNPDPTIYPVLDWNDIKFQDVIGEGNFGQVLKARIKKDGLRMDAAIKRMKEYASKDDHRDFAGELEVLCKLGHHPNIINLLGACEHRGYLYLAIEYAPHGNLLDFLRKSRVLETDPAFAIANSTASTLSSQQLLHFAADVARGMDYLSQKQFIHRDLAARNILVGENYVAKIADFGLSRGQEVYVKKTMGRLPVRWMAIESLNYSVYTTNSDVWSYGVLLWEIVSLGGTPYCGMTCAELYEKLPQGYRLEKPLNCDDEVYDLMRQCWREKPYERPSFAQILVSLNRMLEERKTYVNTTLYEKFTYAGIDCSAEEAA

[6] = target: Fibroblast growth factor receptor 1 (Mus musculus, UniProt P16092); assay: Inhibition of mouse Fibroblast growth factor receptor 1 expressed in NIH 3T3 fibroblasts; outline: as §1
Sequence of Fibroblast growth factor receptor 1 (P16092 whole entry): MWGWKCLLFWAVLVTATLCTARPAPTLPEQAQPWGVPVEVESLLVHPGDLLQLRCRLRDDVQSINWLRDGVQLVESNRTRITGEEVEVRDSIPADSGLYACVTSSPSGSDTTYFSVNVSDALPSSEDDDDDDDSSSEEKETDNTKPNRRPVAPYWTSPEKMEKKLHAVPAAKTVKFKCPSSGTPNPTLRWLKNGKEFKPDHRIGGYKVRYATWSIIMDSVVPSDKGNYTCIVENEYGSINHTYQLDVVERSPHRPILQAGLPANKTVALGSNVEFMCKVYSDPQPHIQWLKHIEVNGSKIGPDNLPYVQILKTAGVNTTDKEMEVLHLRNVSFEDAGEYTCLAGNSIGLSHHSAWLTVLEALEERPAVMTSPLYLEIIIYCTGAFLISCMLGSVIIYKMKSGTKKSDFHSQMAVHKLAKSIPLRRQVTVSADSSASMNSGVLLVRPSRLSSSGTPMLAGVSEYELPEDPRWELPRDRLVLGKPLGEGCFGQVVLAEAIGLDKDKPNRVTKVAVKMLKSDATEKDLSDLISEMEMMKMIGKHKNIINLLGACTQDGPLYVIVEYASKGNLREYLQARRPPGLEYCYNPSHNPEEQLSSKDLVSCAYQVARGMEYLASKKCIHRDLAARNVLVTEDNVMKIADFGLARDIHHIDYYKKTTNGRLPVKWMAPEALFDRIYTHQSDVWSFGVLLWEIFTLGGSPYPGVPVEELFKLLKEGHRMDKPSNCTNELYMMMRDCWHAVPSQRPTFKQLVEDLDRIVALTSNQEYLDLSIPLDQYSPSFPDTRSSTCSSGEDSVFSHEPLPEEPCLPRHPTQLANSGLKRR

[7] = Inhibition of c-Src tyrosine kinase
[8] = target: Platelet-derived growth factor receptor (Homo sapiens, UniProt P09619+P16234); assay: Inhibition of PDGF-R2 tyrosine kinase; assay type: protein-complex assay
[9] = Inhibition of fibroblast growth factor receptor 1
[10] = target: T3, Epidermal growth factor receptor (Homo sapiens, UniProt P00533); assay: Inhibition of human Epidermal growth factor receptor expressed in A431
T3 sequence (P00533 whole entry): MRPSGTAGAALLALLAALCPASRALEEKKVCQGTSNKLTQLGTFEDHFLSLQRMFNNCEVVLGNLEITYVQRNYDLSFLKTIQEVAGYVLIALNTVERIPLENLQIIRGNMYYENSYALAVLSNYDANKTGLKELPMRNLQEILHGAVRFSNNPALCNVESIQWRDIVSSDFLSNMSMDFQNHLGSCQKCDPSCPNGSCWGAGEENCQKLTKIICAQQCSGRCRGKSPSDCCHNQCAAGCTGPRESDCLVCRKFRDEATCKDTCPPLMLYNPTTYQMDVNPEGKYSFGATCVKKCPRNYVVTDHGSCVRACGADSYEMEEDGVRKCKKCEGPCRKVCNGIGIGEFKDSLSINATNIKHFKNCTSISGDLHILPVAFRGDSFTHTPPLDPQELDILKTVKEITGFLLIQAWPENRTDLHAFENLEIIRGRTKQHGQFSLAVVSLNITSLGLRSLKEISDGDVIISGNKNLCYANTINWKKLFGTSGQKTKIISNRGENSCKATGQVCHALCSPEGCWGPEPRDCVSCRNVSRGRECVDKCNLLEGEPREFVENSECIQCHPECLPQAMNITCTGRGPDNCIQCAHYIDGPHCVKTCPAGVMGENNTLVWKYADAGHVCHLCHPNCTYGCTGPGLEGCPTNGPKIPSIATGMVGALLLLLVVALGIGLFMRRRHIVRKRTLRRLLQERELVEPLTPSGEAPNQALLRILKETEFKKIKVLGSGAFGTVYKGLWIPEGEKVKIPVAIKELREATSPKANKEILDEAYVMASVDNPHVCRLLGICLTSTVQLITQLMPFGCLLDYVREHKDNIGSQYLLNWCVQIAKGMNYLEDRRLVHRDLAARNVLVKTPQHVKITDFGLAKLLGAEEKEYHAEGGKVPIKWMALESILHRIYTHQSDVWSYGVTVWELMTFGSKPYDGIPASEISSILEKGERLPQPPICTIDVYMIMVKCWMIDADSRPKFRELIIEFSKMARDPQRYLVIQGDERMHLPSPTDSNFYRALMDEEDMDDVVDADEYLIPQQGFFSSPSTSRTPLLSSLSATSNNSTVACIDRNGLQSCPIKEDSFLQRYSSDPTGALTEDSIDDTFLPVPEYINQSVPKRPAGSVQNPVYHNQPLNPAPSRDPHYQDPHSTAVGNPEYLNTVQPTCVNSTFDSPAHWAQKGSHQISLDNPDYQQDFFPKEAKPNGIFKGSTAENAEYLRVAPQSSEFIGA
Outline: (§2)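 Cell-based counterscreen. Cells were grown, treated with compound and fixed in wells. EGF-R-induced phosphorylation of MAP kinase was then read directly by a phosphorylation-specific ELISA.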

HUVEC = assay: Inhibitory concentration against HUVEC cells; assay type: functional, cell-based; conditions: Homo sapiens
Rattus norvegicus [11] = organism: Rattus norvegicus; assay: Total tube length (arbitrary units) of aortic rings was measured by aortic ring assay in rat at 30 uM concentration of the compound; assay type: functional, Aorta
Outline: (§3)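 Rings cut from rat aorta were embedded in collagen gels containing 5 ng/mL VEGF and cultured for 7 days with test compound. The total length of capillary-like sprouts growing out from each ring was measured in arbitrary units and reported with SEM.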

[12] = target: T3, Epidermal growth factor receptor; assay: Inhibition of human epidermal growth factor receptor; outline: as §2
Rattus norvegicus [13] = organism: Rattus norvegicus; assay: Total tube length (arbitrary units) of aortic rings was measured by aortic ring assay in rat at 0.3 uM concentration of the compound; assay type: functional, Aorta; outline: as §3
Rattus norvegicus [14] = organism: Rattus norvegicus; assay: Total tube length (arbitrary units) of aortic rings was measured by aortic ring assay in rat at 3 uM concentration of the compound; assay type: functional, Aorta; outline: as §3
[15] = Inhibition of Fibroblast growth factor receptor 1

Row | IC50 [1] [µM] | IC50 [2] [µM] | IC50 (Insulin receptor [3]) [µM] | IC50 [4] [µM] | IC50 (Insulin receptor [5]) [µM] | IC50 (Angiopoietin-1 receptor) [µM] | IC50 [6] [µM] | IC50 [7] [µM] | IC50 [8] [µM] | IC50 [9] [µM] | IC50 [10] [µM] | IC50 [12] [µM] | IC50 [15] [µM] | SMILES | IC50 (HUVEC) [µM] | Activity (Rattus norvegicus [11]) | Activity (Rattus norvegicus [13]) | Activity (Rattus norvegicus [14])
1 | 5.5 | 1.08 |  |  |  |  |  |  |  |  |  |  |  | CC(C)(Nc1nc(Cl)nc(Nc2ccc3ncsc3c2)n1)c1ccccc1 |  |  |  | 
2 | 0.035 | 0.4 | > 10 | > 12.5 | 0.55 | 1 | > 10 | 4.3 | 8 | > 12.5 | > 10 |  |  | CC(C)(Nc1nc(O)nc(Nc2ccc3ncsc3c2)n1)c1ccccc1 |  |  |  | 
3 | 0.04 | 0.84 | > 10 | 14 | 0.42 | 0.7 | > 10 | 1.8 | 3.9 | 1.8 | > 10 |  |  | CC(C)(Nc1nc(NO)nc(Nc2ccc3ncsc3c2)n1)c1ccccc1 |  |  |  | 

More lines, now with the values behind:

Row | SMILES | IC50 [1] [µM] | IC50 [2] [µM] | IC50 (Insulin receptor [3]) [µM] | IC50 [4] [µM] | IC50 (Insulin receptor [5]) [µM] | IC50 (Angiopoietin-1 receptor) [µM] | IC50 [6] [µM] | IC50 [7] [µM] | IC50 [8] [µM] | IC50 [9] [µM] | IC50 [10] [µM] | IC50 [12] [µM] | IC50 [15] [µM] | IC50 (HUVEC) [µM] | Activity (Rattus norvegicus [11]) | Activity (Rattus norvegicus [13]) | Activity (Rattus norvegicus [14])
4 | COc1nc(Nc2ccc3ncsc3c2)nc(NC(C)(C)c2ccccc2)n1 | 6.1 | > 30 |  |  |  |  |  |  |  |  |  |  |  |  |  |  | 
5 | CC(C)(Nc1nc(O)nc(Nc2ccc3[nH]cnc3c2)n1)c1ccccc1 | 0.24 | > 20 |  |  |  |  |  |  |  |  |  |  |  |  |  |  | 
6 | CC(C)N(Cc1ccccc1)c1nc(O)nc(Nc2ccc3ncsc3c2)n1 | 0.018 | 0.28 | > 10 | > 12.5 | 11 | 0.18 | > 10 | > 12.5 | > 12.5 | > 12.5 |  | > 10 |  | 0.28 | 36.3 | 1503 | 348
7 | CCN(Cc1ccccc1)c1nc(O)nc(Nc2ccc3ncsc3c2)n1 | 0.049 | 0.6 | > 10 | 4.3 | 4 | 0.4 | > 10 | 3.1 | 2.5 |  | > 10 |  | > 12.5 |  |  |  | 
8 | CN(Cc1ccccc1)c1nc(O)nc(Nc2ccc3ncsc3c2)n1 | 0.32 | 2.4 |  |  |  |  |  |  |  |  |  |  |  |  |  |  | 
9 | Oc1nc(NCc2ccccc2)nc(Nc2ccc3ncsc3c2)n1 | 2 | > 30 |  |  |  |  |  |  |  |  |  |  |  |  |  |  | 
